Measurements as given in PMC7127808 (Biochimie, 2017).

Legend:
[1] = test system: Wistar rats; test: Mortality and spontaneous behavior after intraperitoneal injection; format: in vivo; conditions: 3 μg/g b.w. intraperitoneal, compared to the vehicle group (not shown)
[2] = target: T1, Porcine kidney APN (pAPN) (Sus scrofa, UniProt P15145); test: Porcine kidney APN; format: biochemical; conditions: for Inhibition Type: Table 1, hAPN and pAPN, Lineweaver-Burk diagnosis (hAPN data not shown); for α (pAPN): factor between αKi and Ki vs pAPN; for IC50: read-out: IC50 vs pAPN, 30 min pre-incubation, substrate at KM, n = 4
T1 sequence (P15145 1-963): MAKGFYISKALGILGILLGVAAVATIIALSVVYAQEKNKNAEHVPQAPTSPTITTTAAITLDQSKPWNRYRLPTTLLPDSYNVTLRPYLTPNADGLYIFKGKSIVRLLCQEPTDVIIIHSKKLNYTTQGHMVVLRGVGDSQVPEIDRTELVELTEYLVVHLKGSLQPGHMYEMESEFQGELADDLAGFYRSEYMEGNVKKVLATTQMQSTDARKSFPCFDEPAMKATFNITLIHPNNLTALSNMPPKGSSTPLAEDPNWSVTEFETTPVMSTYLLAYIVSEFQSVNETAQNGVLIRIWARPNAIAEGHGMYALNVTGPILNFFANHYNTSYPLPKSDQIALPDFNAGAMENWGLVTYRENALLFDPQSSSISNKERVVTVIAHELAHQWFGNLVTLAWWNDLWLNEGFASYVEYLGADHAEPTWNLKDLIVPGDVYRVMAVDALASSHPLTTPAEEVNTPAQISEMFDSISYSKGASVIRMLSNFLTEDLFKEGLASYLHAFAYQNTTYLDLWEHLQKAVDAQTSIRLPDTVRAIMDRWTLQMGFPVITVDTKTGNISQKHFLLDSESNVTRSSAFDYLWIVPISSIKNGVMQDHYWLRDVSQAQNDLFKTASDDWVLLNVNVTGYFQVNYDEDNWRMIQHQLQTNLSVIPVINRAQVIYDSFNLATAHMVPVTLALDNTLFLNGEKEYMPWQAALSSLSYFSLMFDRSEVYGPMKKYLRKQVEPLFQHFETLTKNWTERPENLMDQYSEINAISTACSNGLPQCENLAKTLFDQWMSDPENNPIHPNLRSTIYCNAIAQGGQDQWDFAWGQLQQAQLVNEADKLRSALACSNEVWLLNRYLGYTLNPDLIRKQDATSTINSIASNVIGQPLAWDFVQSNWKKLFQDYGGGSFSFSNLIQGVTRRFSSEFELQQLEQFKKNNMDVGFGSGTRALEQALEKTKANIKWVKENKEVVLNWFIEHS

[3] = target: Human placental aminopeptidase N (hAPN) (Homo sapiens, UniProt P15144); test: Human placental aminopeptidase N; format: biochemical; conditions: read-out: IC50 vs hAPN; 30 min pre-incubation; substrate at KM; n = 4
Human placental aminopeptidase N (hAPN), sequence (P15144 whole entry): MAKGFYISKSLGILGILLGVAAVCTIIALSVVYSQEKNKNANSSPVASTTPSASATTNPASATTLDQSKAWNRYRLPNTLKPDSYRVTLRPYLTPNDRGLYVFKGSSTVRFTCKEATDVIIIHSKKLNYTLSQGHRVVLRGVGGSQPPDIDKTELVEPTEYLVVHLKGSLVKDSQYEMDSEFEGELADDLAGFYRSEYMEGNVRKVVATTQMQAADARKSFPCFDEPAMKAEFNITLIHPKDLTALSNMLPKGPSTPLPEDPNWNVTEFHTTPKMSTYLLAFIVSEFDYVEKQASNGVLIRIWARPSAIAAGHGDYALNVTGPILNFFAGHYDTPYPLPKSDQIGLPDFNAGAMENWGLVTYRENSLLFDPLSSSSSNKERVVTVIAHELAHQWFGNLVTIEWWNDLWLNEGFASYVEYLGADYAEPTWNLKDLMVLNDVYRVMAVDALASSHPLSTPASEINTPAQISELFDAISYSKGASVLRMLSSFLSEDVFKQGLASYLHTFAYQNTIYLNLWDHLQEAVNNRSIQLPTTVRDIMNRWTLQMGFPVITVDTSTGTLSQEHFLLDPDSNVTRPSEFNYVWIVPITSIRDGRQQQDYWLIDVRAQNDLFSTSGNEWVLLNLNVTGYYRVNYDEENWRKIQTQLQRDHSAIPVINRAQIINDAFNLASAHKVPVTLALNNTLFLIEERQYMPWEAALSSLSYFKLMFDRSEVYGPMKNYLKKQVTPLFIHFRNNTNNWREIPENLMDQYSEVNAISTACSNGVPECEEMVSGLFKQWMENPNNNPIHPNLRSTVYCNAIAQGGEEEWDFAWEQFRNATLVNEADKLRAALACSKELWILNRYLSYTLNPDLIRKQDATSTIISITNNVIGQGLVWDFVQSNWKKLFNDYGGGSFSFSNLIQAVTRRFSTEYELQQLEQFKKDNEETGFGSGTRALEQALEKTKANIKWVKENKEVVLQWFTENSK

[4] = target: porcine kidney cortex glutamyl aminopeptidase (porcine aminopeptidase A; pAPA) (Sus scrofa, UniProt Q95334); test: Porcine aminopeptidase A; format: biochemical; conditions: read-out: IC50 vs pAPA; dose-response, L-Glu-pNA
porcine kidney cortex glutamyl aminopeptidase (porcine aminopeptidase A; pAPA), sequence (Q95334 whole entry): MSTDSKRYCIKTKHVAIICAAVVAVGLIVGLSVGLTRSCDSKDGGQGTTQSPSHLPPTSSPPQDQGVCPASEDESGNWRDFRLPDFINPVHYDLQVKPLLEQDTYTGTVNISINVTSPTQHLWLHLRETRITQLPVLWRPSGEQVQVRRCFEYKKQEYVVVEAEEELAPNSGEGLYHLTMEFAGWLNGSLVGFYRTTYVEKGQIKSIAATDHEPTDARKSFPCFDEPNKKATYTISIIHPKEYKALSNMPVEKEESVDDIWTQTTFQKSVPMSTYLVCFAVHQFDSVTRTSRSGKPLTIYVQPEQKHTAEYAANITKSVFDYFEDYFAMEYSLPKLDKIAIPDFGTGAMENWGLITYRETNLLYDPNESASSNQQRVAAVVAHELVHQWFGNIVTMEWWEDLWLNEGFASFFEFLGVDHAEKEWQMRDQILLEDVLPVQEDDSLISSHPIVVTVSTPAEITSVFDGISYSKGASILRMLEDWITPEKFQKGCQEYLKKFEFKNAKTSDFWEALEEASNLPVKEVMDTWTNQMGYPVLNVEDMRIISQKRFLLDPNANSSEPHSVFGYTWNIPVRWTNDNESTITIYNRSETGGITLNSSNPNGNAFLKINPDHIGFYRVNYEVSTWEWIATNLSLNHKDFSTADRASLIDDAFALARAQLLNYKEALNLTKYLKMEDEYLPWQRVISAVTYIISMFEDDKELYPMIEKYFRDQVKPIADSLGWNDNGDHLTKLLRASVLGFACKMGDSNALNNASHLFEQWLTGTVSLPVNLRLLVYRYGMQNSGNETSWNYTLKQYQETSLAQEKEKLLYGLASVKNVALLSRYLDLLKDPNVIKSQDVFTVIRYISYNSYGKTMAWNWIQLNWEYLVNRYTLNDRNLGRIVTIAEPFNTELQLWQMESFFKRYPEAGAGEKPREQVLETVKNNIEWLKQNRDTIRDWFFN
How it was run: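 Microsomes from porcine kidney cortex, prepared as for placental APN, used at 1 mg/mL in 50 mM Tris-HCl pH 8, 0.1% Triton X100, 1 mM CaCl2. Substrate L-Glu-pNA at or below one KM. p-Nitroaniline release read at 405 nm every 15 s for 5 min, 37 °C. Test compounds came from 10 mM DMSO stocks diluted in buffer. IC50 came from nonlinear regression of dose-response data.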

[5] = target: T2, rat APN activity (Rattus norvegicus, UniProt P15684); test: In vivo effects of inhibitors on APN activity in rat organs; conditions: for blood-brain barrier crossing: inferred from inhibition of APN activity in the brain of rats
T2 sequence (P15684 1-965): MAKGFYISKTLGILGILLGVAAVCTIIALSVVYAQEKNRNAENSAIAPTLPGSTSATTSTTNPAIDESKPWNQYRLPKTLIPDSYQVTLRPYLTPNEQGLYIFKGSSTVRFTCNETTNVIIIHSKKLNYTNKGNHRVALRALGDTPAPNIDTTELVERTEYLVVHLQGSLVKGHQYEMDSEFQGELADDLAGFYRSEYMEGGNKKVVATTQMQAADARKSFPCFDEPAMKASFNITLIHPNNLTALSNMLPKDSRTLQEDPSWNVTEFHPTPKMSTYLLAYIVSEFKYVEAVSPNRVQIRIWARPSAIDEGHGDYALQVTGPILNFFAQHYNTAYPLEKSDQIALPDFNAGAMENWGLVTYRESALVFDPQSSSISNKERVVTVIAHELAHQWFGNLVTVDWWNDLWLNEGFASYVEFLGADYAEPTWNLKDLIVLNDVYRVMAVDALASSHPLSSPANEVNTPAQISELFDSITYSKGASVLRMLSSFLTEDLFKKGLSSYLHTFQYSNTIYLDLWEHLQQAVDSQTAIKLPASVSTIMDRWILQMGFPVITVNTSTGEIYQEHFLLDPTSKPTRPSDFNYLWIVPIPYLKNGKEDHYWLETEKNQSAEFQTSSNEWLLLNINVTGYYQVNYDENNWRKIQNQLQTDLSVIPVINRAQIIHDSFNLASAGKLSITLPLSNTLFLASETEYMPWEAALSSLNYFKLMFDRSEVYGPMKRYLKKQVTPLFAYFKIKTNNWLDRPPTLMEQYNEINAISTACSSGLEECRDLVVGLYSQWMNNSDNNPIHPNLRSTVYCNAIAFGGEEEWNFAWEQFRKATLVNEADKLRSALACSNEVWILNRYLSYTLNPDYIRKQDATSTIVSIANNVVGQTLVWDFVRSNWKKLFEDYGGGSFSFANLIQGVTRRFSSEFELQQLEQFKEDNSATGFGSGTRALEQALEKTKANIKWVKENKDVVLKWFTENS
How it was run: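 Wistar rats (80–100 days, 260–300 g) got one intraperitoneal injection of inhibitor, 3 μg/g body weight in 100 μL 0.9% saline, or saline alone (n = 6 per group). Decapitation 1 h later; organs frozen, stored at −70 °C. NaCl-washed membranes from 10% (w/v) homogenates in 50 mM Tris-HCl pH 8. APN kinetic assay as for porcine APN, 30 min. Mean ± SD; ANOVA, Tukey-Kramer.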

[6] = rat, 3 μg/g b.w. intraperitoneal, 60 min, vs saline injected animals

O=C(NNC(=NS(=O)(=O)c1ccc(-n2nc(C(F)(F)F)cc2-c2cccs2)cc1)N1CCCC1)c1ccc(Cl)cc1 [BTB07018, N1-[[2-(4-chlorobenzoyl)hydrazino](tetrahydro-1H-pyrrol-1-yl)methylidene]-4-[5-(2-thienyl)-3-(trifluoromethyl)-1H-pyrazol-1-yl]benzene-1-sulfonamide]
mortality or change in rat spontaneous behavior [1]: did not induce any mortality or change in rat spontaneous behavior
Inhibition Type [2]: Non-competitive α > 1
α (pAPN) [2]: 1.82
IC50 [2]: 2290 ± 100 nM
IC50 [3]: 2670 ± 110 nM
IC50 [4]: 4.74 ± 0.1 µM
blood-brain barrier crossing [5]: crossed the blood-brain barrier
APN activity in brain [5, 6]: decreased APN activity
APN activity in kidney [5, 6]: decreased APN activity
APN activity in liver [5, 6]: decreased APN activity

C(=C1c2ccccc2-c2c1ccc1ccccc21)c1cc2c3c(cccc3c1)-c1ccccc1-2 [BTB11079, 2-(7H-benzo[c]fluoren-7-ylidenmethyl)fluoranthene]
mortality or change in rat spontaneous behavior [1]: did not induce any mortality or change in rat spontaneous behavior
Inhibition Type [2]: Non-competitive α > 1
α (pAPN) [2]: 11.40
IC50 [2]: 2950 ± 100 nM
IC50 [4]: 3.88 ± 0.11 µM

CC(C)C[C@H](NC(=O)[C@@H](O)[C@H](N)Cc1ccccc1)C(=O)O [Bestatin, reference compound]
Inhibition Type [2]: Non-competitive α > 1
α (pAPN) [2]: 5.97

N#Cc1cc(Cc2ccc3c(ccc4ccccc43)c2C#N)cc2c1ccc1ccccc12 [JFD00064, 2-[(1-cyano-3-phenanthryl)methyl]phenanthrene-1-carbonitrile]
mortality or change in rat spontaneous behavior [1]: did not induce any mortality or change in rat spontaneous behavior
Inhibition Type [2]: Non-competitive α > 1
α (pAPN) [2]: 2.69
IC50 [2]: 2830 ± 100 nM
IC50 [4]: 1.82 ± 0.11 µM
blood-brain barrier crossing [5]: crossed the blood-brain barrier
APN activity in brain [5, 6]: decreased APN activity
APN activity in kidney [5, 6]: decreased APN activity
APN activity in liver [5, 6]: decreased APN activity
APN activity in pancreas [5, 6]: inhibited the APN activity
